Source: PubChem
ERp5 block = inhibitors of human ERp5. Q15084. ERp5 insulin aggregation, absorbance 650 nm, 90 min. AID 651711. inhibition, % at 9.99 µM. 350,000 compounds, 0.05% hits;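 active = mean replicate inhibition above about 25%, with every replicate also reaching it, limit read from the data, passing the limit was not always enough; inconclusive = only one of those two criteria met; inactive = neither criterion met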
Target sequence (Q15084 whole entry, looked up): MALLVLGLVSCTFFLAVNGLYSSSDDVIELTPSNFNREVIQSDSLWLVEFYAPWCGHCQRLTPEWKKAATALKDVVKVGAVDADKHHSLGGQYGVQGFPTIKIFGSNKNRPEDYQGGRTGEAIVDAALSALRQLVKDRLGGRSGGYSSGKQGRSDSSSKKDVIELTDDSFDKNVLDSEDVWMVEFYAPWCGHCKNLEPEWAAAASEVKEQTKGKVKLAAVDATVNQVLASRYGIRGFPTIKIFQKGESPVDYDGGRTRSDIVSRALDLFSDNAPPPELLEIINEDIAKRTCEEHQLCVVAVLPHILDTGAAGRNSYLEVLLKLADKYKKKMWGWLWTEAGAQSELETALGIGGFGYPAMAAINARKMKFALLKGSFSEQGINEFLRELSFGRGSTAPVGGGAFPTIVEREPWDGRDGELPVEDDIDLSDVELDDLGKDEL
GSIS activator = GLuc luminescence reporter in INS-1E cells, primary screen for activators of glucose-dependent secretion of insulin; INS-1E GLuc reporter insulin secretion, 2-3 h; activation, % at 16.6 µM; 370,000 compounds, 0.61% hits;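 active = lowest replicate activation of at least 40%, so every replicate reaches that level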
S100A4 inh HTS = blocks human S100A4 binding to myosin IIA peptide; P26447; S100A4/TAMRA-MyoIIA peptide fluorescence polarization; inhibition, % at 10.7 µM; 360,000 compounds, 0.14% hits; AID 652163;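 active = mean inhibition of at least 70% across replicates, with every replicate also reaching that level; inconclusive = mean inhibition reaches 70% but some replicates fall short; inactive = mean inhibition below 70%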
Target sequence (P26447 whole entry, looked up): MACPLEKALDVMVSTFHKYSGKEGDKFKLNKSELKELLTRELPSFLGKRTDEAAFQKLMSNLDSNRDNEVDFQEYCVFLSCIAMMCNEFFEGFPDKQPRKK
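assay system = human S100A4 monomer with TAMRA-labelled myosin IIA peptide | also added = labelled myosin peptide probe, 5 nM | incubation = 5 min between mix addition and reading | control set = DMSO and TFP controls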
SIRT5 inh = sirtuin-5 (human) deacylase inhibition; inhibition, % at 15 µM; AID 652115; 330,000 compounds, 1.1% hits; Purified SirT5, succinyl-peptide AMC, trypsin-coupled fluorescence; in the data active = inhibition above about 15%; inconclusive = no clear call, values can overlap the other calls
PDI turbidity = PDI (human) enzyme inhibition. PDI insulin aggregation turbidity, A650, 90 min. inhibition, % at 10 µM. 350,000 compounds, 0.052% hits. AID 588391;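 active = mean inhibition across replicates of 30% or more, whatever share of single replicates reach that level; inconclusive = mean inhibition below 30% while every single replicate reaches 30%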
Hits are given with their value; n = inactive; u = inconclusive; x = no result shown; ! = not active in a repeat. An excerpt weighted towards active compounds, which were near 1.5% of everything screened.

SMILES	ERp5 block	GSIS activator	S100A4 inh HTS	SIRT5 inh	PDI turbidity
Cc1oc(-c2cccc(Cl)c2)nc1CN(C)C1CCOC1 (stereo not drawn)	n	n	n	n	n
Cc1cccc(-c2ccc([C@H]3[C@H]4CN(S(=O)(=O)c5ccccc5C)CCCCN4[C@H]3CO)cc2)c1	n	n	n	n	x
O=C(Nc1cccc(Cl)c1)N1C[C@H]2[C@@H](c3ccccc31)[C@@H](CO)N2C(=O)C1CC1	n	n	n	n	x
O=C(C[C@@H]1C[C@@H]2c3cc(NS(=O)(=O)c4ccc(F)cc4)ccc3O[C@@H]2[C@H](CO)O1)NCCc1ccccc1	n	n	n	n	x
CCCNC(=O)C[C@@H]1C[C@@H]2c3cc(NS(C)(=O)=O)ccc3O[C@@H]2[C@H](CO)O1	32	n	n	n	x
COCCNC(=O)C[C@@H]1C[C@H]2c3cc(NS(=O)(=O)c4ccccc4)ccc3O[C@H]2[C@H](CO)O1	n	n	n	n	x
CC1CCCC(NC(=O)COC(=O)Cc2cn3ccsc3n2)C1C (stereo not drawn)	n	x	n	15	n
COc1ccc(CCC(=O)Nc2ccc(C)c(S(=O)(=O)N(C)C)c2)cc1OC	x	n	x	x	n
O=C(CN1CCOCC1)N1CC[C@H]2[C@H](CO)Nc3ccc(-c4ccc(F)cc4)cc3[C@H]21	n	n	n	34	x
COC(c1ccccc1)c1nnc(CCC(=O)N(C)C(C2CC2)C2CC2)o1 (stereo not drawn)	n	n	n	15	n
CN(C)c1ccc(NS(=O)(=O)c2ccc(Cl)cc2)cc1	x	n	x	x	n
O=C(c1ccc(F)cc1)N1CC(=O)N2[C@H](C1)[C@H](c1ccc(C#CCC3CCCC3)cc1)[C@@H]2CO	n	n	n	19	x
COc1ccc(-c2cc(C(=O)NCc3ccc(Cl)cc3)no2)cc1OC	x	n	x	x	n
C[C@@H]1CN([C@@H](C)CO)C(=O)c2cc(Br)cnc2O[C@H]1CN(C)C(=O)C1CCCCC1	n	n	n	18!	n
Cc1cc(=O)oc2c(C)c(OC(C)C(=O)NCCCN3CCCC3=O)ccc12 (stereo not drawn)	n	n	n	26	n
CCCNC(=O)N(C)C[C@H]1Oc2ncc(C#CC3(O)CCCC3)cc2C(=O)N([C@H](C)CO)C[C@@H]1C	n	n	n	n	x
O=C(Nc1cccc(S(=O)(=O)C(F)(F)F)c1)[C@@H]1O[C@H](CO)[C@@H](O)[C@H]1O	n	43	n	x	n
CCOC(=O)C1=C(COC(=O)/C=C/c2cccc(OC)c2OC)NC(=O)NC1C (stereo not drawn)	n	57	n	n	n
C[C@H]1CN([C@@H](C)CO)C(=O)CCCn2nncc2CO[C@H]1CN(C)C(=O)Nc1ccc(C(C)(C)C)cc1	n	n	n	n	x
C[C@H](CO)N1C[C@H](C)[C@H](CN(C)C(=O)CN2CCOCC2)Oc2ncc(/C=C/c3ccccc3)cc2C1=O	n	n	n	n	x
Cn1c(COc2ccccc2)nnc1SCC(=O)Nc1ccc2c(c1)OCO2	n	n	n	n	n
O=C(C[C@H]1CC[C@@H]2[C@H](COC[C@@H](O)CN2C(=O)Nc2ccccc2)O1)NC1Cc2ccccc2C1	n	n	n	n	x
C[C@@H]1CN([C@@H](C)CO)S(=O)(=O)c2ccc(-c3ccccc3)cc2O[C@@H]1CN(C)C(=O)c1ccc2c(c1)OCO2	n	n	n	16	x
Cc1nc(NC(=O)c2ccccc2)sc1Cc1ccc2c(c1)OCO2	n	n	n	n	n
COc1ccc2c3c(n(C)c2c1)[C@H](CO)N(C(=O)c1ccccc1)CC31CCN(C(C)=O)CC1	n	n	n	n	x
SMILES	ERp5 block	GSIS activator	S100A4 inh HTS	SIRT5 inh	PDI turbidity
C[C@H]1CN([C@@H](C)CO)S(=O)(=O)c2ccc(/C=C/c3ccccc3)cc2O[C@H]1CN(C)C(=O)c1ccc2c(c1)OCO2	n	n	n	22	x
O=C(c1ccc2c(c1)OCO2)N1CC(=O)N2[C@H](C1)[C@H](c1ccc(C#CCC3CCCC3)cc1)[C@@H]2CO	n	n	n	24	x
Cc1noc(C)c1NC(=O)N(C)C[C@H]1OCCCC[C@H](C)Oc2ccc(NC(=O)Cc3ccccc3)cc2C(=O)N([C@@H](C)CO)C[C@@H]1C	n	n	n	n	x
C#CCOCCOCCOCCNc1nc(N2CCOCC2)nc(N2CCN(C(=O)[C@H](Cc3cc4ccccc4[nH]3)n3cc([C@@H](N)C(C)CC)nn3)CC2)n1 (stereo partly drawn)	n	n	n	n	n
COc1ccc2c3c(n(C)c2c1)[C@H](CO)N(S(C)(=O)=O)CC31CCN(CC2CCCC2)CC1	60	n	n	n	x
Cc1cc(C)c(NC(=O)CNC(=O)COC(=O)/C=C/c2cccs2)c(C)c1	n	n	84	n	n
CNC(=O)C(=O)NCC1OCCCN1S(=O)(=O)c1ccc(F)cc1C (stereo not drawn)	n	44	n	n	n
COc1ccc(S(=O)(=O)N(C)C[C@H]2OCCCC[C@H](C)Oc3ccc(NS(=O)(=O)c4ccc(Cl)cc4)cc3C(=O)N([C@@H](C)CO)C[C@H]2C)cc1	x	n	n	17	x
COc1ccccc1-c1ccc2c(c1)O[C@@H](CN(C)Cc1ccc3c(c1)OCO3)[C@@H](C)CN([C@H](C)CO)S2(=O)=O	n	n	n	17	x
C[C@@H]1CN([C@@H](C)CO)S(=O)(=O)c2ccc(-c3cccc(C(=O)N(C)C)c3)cc2O[C@H]1CN(C)Cc1ccc2c(c1)OCO2	n	n	n	19	x
C[C@@H]1O[C@H](C2CCCC2)CC2=C1C(=O)OC(C)(C)O2	n	60	n	n	x
COc1ccc(C(=O)NCC(=O)OCCCOC(=O)CNC(=O)c2ccc(OC)c(OC)c2)cc1OC	n	n	n	n	n
N=C1/C(=C/c2ccc(Br)o2)C(=O)N=C2SC(CC(=O)N3CCCC3)=NN12	n	n	n	25.6	n
O=c1cc(O)c2sc3nc(-c4ccccc4)cc(C(F)(F)F)c3c2[nH]1	x	n	x	x	n
CC(C)(C)C(=O)c1c(N)[nH]c(C(=O)c2ccccc2)c1-c1ccc(Br)cc1	n	n	n	20	x
COc1ccc(S(=O)(=O)N(C)C[C@H]2OCCCC[C@@H](C)Oc3ccc(NS(=O)(=O)c4ccc(Cl)cc4)cc3C(=O)N([C@H](C)CO)C[C@H]2C)cc1	n	n	n	23	x
O=C(Nc1ccccc1F)N1CC(=O)N2[C@H](CO)[C@@H](c3ccc(C#CC4CCCC4)cc3)[C@@H]2C1	n	n	n	n	x
O=C(Nc1ccccc1F)N1CC(=O)N2[C@H](C1)[C@@H](c1ccc(C#CC3CCCC3)cc1)[C@@H]2CO	n	n	x	19	x
COc1ccccc1S(=O)(=O)N(C)C[C@@H]1Oc2cc(C#CCC3CCCC3)ccc2S(=O)(=O)N([C@@H](C)CO)C[C@@H]1C	n	n	n	17	x
Fc1ccc(-c2cc(C(F)(F)F)nc(-n3cc(Cl)cn3)n2)cc1	n	n	n	n	n
CC(C)(C)c1ccc(S(=O)(=O)NC(=O)C2(C)CCN2C(=O)C2CCCCC2)cc1 (stereo not drawn)	n	n	n	19	n
COc1cc2c(cc1OC)CN1CCc3cc(OC)c(OC)cc3C1C2 (stereo not drawn)	n	n	n	23	x
